Assay results reported in ChEMBL document CHEMBL1142148, “Antibiotic susceptibility profile of bifidobacteria as affected by oxgall, acid, and hydrogen peroxide stress” (2007).

Experiments:
[1] = tested on: Bifidobacterium animalis; test: Antimicrobial activity against Bifidobacterium animalis ATCC 27536; assay type: functional
In short: (§1)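 Broth microdilution in MRS plus 0.05% L-cysteine-HCl. Mid-log culture adjusted to OD650 0.1, giving about 2.5 × 10^4 to 5.0 × 10^4 CFU/well, then added to twofold serial dilutions of agent. Plates incubated anaerobically at 37°C for 18 h and read at OD650. MIC is the lowest concentration matching the uninoculated blank OD, taken as the median of four repeats.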

[2] = tested on: Bifidobacterium bifidum; test: Antimicrobial activity against Bifidobacterium bifidum R0071; assay type: functional; in short: as §1
[3] = tested on: Bifidobacterium bifidum; test: Antimicrobial activity against Bifidobacterium bifidum ATCC 15696; assay type: functional; in short: as §1
[4] = tested on: Bifidobacterium bifidum; test: Antimicrobial activity against Bifidobacterium bifidum BB12; assay type: functional; in short: as §1
[5] = tested on: Bifidobacterium breve; test: Antimicrobial activity against Bifidobacterium breve ATCC 15700; assay type: functional; in short: as §1
[6] = Antimicrobial activity against Bifidobacterium infantis ATCC 15697; assay type: functional, Bifidobacterium longum subsp. infantis; details: Bifidobacterium longum; in short: as §1
[7] = tested on: Bifidobacterium longum; test: Antimicrobial activity against Bifidobacterium longum ATCC 15708; assay type: functional; in short: as §1
[8] = tested on: Bifidobacterium longum; test: Antimicrobial activity against Bifidobacterium longum R0175; assay type: functional; in short: as §1
[9] = tested on: Bifidobacterium longum; test: Antimicrobial activity against Bifidobacterium longum P/N 601377; assay type: functional; in short: as §1
[10] = tested on: Bifidobacterium pseudolongum; test: Antimicrobial activity against Bifidobacterium pseudolongum ATCC 25562; assay type: functional; in short: as §1
[11] = tested on: Bifidobacterium thermophilum; test: Antimicrobial activity against Bifidobacterium thermophilum ATCC 25866; assay type: functional; in short: as §1
[12] = tested on: Bifidobacterium breve; test: Antimicrobial activity against Bifidobacterium breve R0070; assay type: functional; in short: as §1
[13] = tested on: Bifidobacterium animalis; test: Antimicrobial activity against 60 min 1 M HCl-stressed Bifidobacterium animalis ATCC 27536 after 18 hrs; assay type: functional
In short: (§2)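 Mid-log MRS culture pelleted and resuspended in MRS broth brought to pH 2.0 with 1 M HCl, held anaerobically at 37°C for 60 min, then subcultured in MRS (pH 6.5) for 24 h anaerobically before MIC testing by broth microdilution (as for unstressed cells). Table footnote gives 18 h anaerobic regrowth after the stress. MIC is the median of four repetitions.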

[14] = tested on: Bifidobacterium bifidum; test: Antimicrobial activity against 60 min 1 M HCl-stressed Bifidobacterium bifidum R0071 after 18 hrs; assay type: functional; in short: as §2
[15] = tested on: Bifidobacterium bifidum; test: Antimicrobial activity against 60 min 1 M HCl-stressed Bifidobacterium bifidum BB12 after 18 hrs; assay type: functional; in short: as §2
[16] = tested on: Bifidobacterium breve; test: Antimicrobial activity against 60 min 1 M HCl-stressed Bifidobacterium breve ATCC 15700 after 18 hrs; assay type: functional; in short: as §2
[17] = tested on: Bifidobacterium breve; test: Antimicrobial activity against 60 min 1 M HCl-stressed Bifidobacterium breve R0070 after 18 hrs; assay type: functional; in short: as §2
[18] = Antimicrobial activity against 60 min 1 M HCl-stressed Bifidobacterium infantis ATCC 15697 after 18 hrs; assay type: functional, Bifidobacterium longum subsp. infantis; details: Bifidobacterium longum; in short: as §2
[19] = tested on: Bifidobacterium longum; test: Antimicrobial activity against 60 min 1 M HCl-stressed Bifidobacterium longum ATCC 15707 after 18 hrs; assay type: functional; in short: as §2
[20] = tested on: Bifidobacterium longum; test: Antimicrobial activity against 60 min 1 M HCl-stressed Bifidobacterium longum R0175 after 18 hrs; assay type: functional; in short: as §2
[21] = tested on: Bifidobacterium longum; test: Antimicrobial activity against 60 min 1 M HCl-stressed Bifidobacterium longum P/N 601377 after 18 hrs; assay type: functional; in short: as §2
[22] = tested on: Bifidobacterium pseudolongum; test: Antimicrobial activity against 60 min 1 M HCl-stressed Bifidobacterium pseudolongum ATCC 25562 after 18 hrs; assay type: functional; in short: as §2
[23] = tested on: Bifidobacterium thermophilum; test: Antimicrobial activity against 60 min 1 M HCl-stressed Bifidobacterium thermophilum ATCC 25866 after 18 hrs; assay type: functional; in short: as §2
[24] = tested on: Bifidobacterium animalis; test: Antimicrobial activity against 90 mins oxgall-stressed Bifidobacterium animalis ATCC 27536 after 18 hrs; assay type: functional
In short: (§3)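 Cells pelleted from mid-log MRS culture and resuspended in MRS (initial pH 6.5) with 0.3% (wt/vol) oxgall for 90 min anaerobically at 37°C. They were then regrown in MRS pH 6.5 for 24 h (footnote: 18 h) anaerobically and tested for MIC by the same broth microdilution assay. Median of four repetitions.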

[25] = tested on: Bifidobacterium bifidum; test: Antimicrobial activity against 90 mins oxgall-stressed Bifidobacterium bifidum R0071 after 18 hrs; assay type: functional; in short: as §3
[26] = tested on: Bifidobacterium bifidum; test: Antimicrobial activity against 90 mins oxgall-stressed Bifidobacterium bifidum ATCC 15696 after 18 hrs; assay type: functional; in short: as §3
[27] = tested on: Bifidobacterium bifidum; test: Antimicrobial activity against 90 mins oxgall-stressed Bifidobacterium bifidum BB12 after 18 hrs; assay type: functional; in short: as §3
[28] = tested on: Bifidobacterium breve; test: Antimicrobial activity against 90 mins oxgall-stressed Bifidobacterium breve ATCC 15700 after 18 hrs; assay type: functional; in short: as §3
[29] = tested on: Bifidobacterium breve; test: Antimicrobial activity against 90 mins oxgall-stressed Bifidobacterium breve R0070 after 18 hrs; assay type: functional; in short: as §3
[30] = Antimicrobial activity against 90 mins oxgall-stressed Bifidobacterium infantis ATCC 15697 after 18 hrs; assay type: functional, Bifidobacterium longum subsp. infantis; details: Bifidobacterium longum; in short: as §3
[31] = tested on: Bifidobacterium longum; test: Antimicrobial activity against 90 mins oxgall-stressed Bifidobacterium longum ATCC 15707 after 18 hrs; assay type: functional; in short: as §3
[32] = tested on: Bifidobacterium longum; test: Antimicrobial activity against 90 mins oxgall-stressed Bifidobacterium longum ATCC 15708 after 18 hrs; assay type: functional; in short: as §3
[33] = tested on: Bifidobacterium longum; test: Antimicrobial activity against Bifidobacterium longum ATCC 15707; assay type: functional; in short: as §1
[34] = tested on: Bifidobacterium longum; test: Antimicrobial activity against 90 mins oxgall-stressed Bifidobacterium longum R0175 after 18 hrs; assay type: functional; in short: as §3
[35] = tested on: Bifidobacterium longum; test: Antimicrobial activity against 90 mins oxgall-stressed Bifidobacterium longum P/N 601377 after 18 hrs; assay type: functional; in short: as §3
[36] = tested on: Bifidobacterium pseudolongum; test: Antimicrobial activity against 90 mins oxgall-stressed Bifidobacterium pseudolongum ATCC 25562 after 18 hrs; assay type: functional; in short: as §3
[37] = tested on: Bifidobacterium thermophilum; test: Antimicrobial activity against 90 mins oxgall-stressed Bifidobacterium thermophilum ATCC 25866 after 18 hrs; assay type: functional; in short: as §3
[38] = tested on: Bifidobacterium animalis; test: Antimicrobial activity against 90 mins hydrogen peroxide-stressed Bifidobacterium animalis ATCC 27536 after 18 hrs; assay type: functional
In short: (§4)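 Stress applied for 90 min at 37°C under anaerobic conditions, using MRS (initial pH 6.5) containing H2O2 at each strain's own inhibitory concentration. The H2O2 level was set beforehand by microplate tolerance testing. Challenged cells were regrown in MRS for 24 h (footnote: 18 h) before MIC testing by broth microdilution. Median of four repetitions.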

[39] = tested on: Bifidobacterium bifidum; test: Antimicrobial activity against 90 mins hydrogen peroxide-stressed Bifidobacterium bifidum R0071 after 18 hrs; assay type: functional; in short: as §4
[40] = tested on: Bifidobacterium bifidum; test: Antimicrobial activity against 90 mins hydrogen peroxide-stressed Bifidobacterium bifidum BB12 after 18 hrs; assay type: functional; in short: as §4
[41] = tested on: Bifidobacterium breve; test: Antimicrobial activity against 90 mins hydrogen peroxide-stressed Bifidobacterium breve ATCC 15700 after 18 hrs; assay type: functional; in short: as §4
[42] = tested on: Bifidobacterium breve; test: Antimicrobial activity against 90 mins hydrogen peroxide-stressed Bifidobacterium breve R0070 after 18 hrs; assay type: functional; in short: as §4
[43] = tested on: Bifidobacterium longum; test: Antimicrobial activity against 90 mins hydrogen peroxide-stressed Bifidobacterium longum ATCC 15707 after 18 hrs; assay type: functional; in short: as §4
[44] = tested on: Bifidobacterium longum; test: Antimicrobial activity against 90 mins hydrogen peroxide-stressed Bifidobacterium longum ATCC 15708 after 18 hrs; assay type: functional; in short: as §4
[45] = tested on: Bifidobacterium longum; test: Antimicrobial activity against 90 mins hydrogen peroxide-stressed Bifidobacterium longum R0175 after 18 hrs; assay type: functional; in short: as §4
[46] = tested on: Bifidobacterium longum; test: Antimicrobial activity against 90 mins hydrogen peroxide-stressed Bifidobacterium longum P/N 601377 after 18 hrs; assay type: functional; in short: as §4
[47] = tested on: Bifidobacterium thermophilum; test: Antimicrobial activity against 90 mins hydrogen peroxide-stressed Bifidobacterium thermophilum ATCC 25866 after 18 hrs; assay type: functional; in short: as §4

Measured: MIC

CN(C)[C@@H]1C(O)=C(C(N)=O)C(=O)[C@@]2(O)C(O)=C3C(=O)c4c(O)cccc4[C@@](C)(O)[C@H]3C[C@@H]12.Cl [TETRACYCLINE HYDROCHLORIDE]
250 µg/mL: [16] | [30]
62.5 µg/mL: [8] | [11] | [12] | [13] | [19] | [25] | [29] | [33] | [35] | [38] | [39]
125 µg/mL: [6] | [18] | [23] | [24] | [26] | [31] | [32] | [34] | [36] | [37] | [46]
3.9 µg/mL: [1] | [27]
7.8 µg/mL: [40] | [42] | [43]
31.2 µg/mL: [2] | [3] | [5] | [7] | [14] | [17] | [28] | [41] | [44]
15.6 µg/mL: [4] | [9] | [10] | [45] | [47]
0.98 µg/mL: [15] | [20] | [21] | [22]

NC[C@H]1O[C@H](O[C@H]2[C@H](O)[C@@H](O[C@H]3O[C@H](CO)[C@@H](O)[C@H](N)[C@H]3O)[C@H](N)C[C@@H]2N)[C@H](O)[C@@H](O)[C@@H]1O [KANAMYCIN]
0.98 µg/mL: [14]
250 µg/mL: [9] | [15] | [20] | [21] | [22] | [31] | [35] | [46]
> 500 µg/mL: [3] | [4] | [5] | [6] | [10] | [11] | [30] | [41]
125 µg/mL: [26]
500 µg/mL: [1] | [2] | [7] | [8] | [12] | [13] | [16] | [17] | [18] | [19] | [23] | [24] | [25] | [27] | [28] | [29] | [32] | [33] | [34] | [36] | [37] | [38] | [39] | [40] | [42] | [43] | [44] | [45] | [47]

CC1(C)S[C@@H]2[C@H](NC(=O)Cc3ccccc3)C(=O)N2[C@H]1C(=O)O [PENICILLIN G]
3.9 µg/mL: [2] | [8]
1.9 µg/mL: [12] | [14] | [17]
0.98 µg/mL: [1] | [3] | [4] | [5] | [6] | [7] | [9] | [10] | [11] | [13] | [15] | [16] | [18] | [19] | [20] | [21] | [22] | [23] | [24] | [25] | [26] | [27] | [28] | [29] | [30] | [31] | [32] | [33] | [34] | [35] | [36] | [37] | [38] | [39] | [40] | [41] | [42] | [43] | [44] | [45] | [46] | [47]
